ChEMBL document CHEMBL1795318, “Development of tetrahydroisoquinoline-based hydroxamic acid derivatives: potent histone deacetylase inhibitors with marked in vitro and in vivo antitumor activities” (J Med Chem, 2011)

biological target: T1, Histone deacetylase 8 (Homo sapiens, UniProt Q9BY41); assay: Inhibition of HDAC8 after 30 mins by fluorescence microplate reader
T1 sequence (Q9BY41 whole entry): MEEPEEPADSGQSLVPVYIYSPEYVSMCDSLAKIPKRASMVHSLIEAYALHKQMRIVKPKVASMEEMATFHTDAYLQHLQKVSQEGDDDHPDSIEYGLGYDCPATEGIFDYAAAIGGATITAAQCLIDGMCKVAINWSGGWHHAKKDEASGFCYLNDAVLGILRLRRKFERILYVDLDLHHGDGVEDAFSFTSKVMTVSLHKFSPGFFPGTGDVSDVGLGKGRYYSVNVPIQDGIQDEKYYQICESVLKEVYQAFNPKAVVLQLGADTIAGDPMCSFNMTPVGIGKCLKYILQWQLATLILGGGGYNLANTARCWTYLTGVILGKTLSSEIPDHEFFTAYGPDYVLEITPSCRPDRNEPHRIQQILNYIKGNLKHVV
In short: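 HDAC8 mixed with compound at various concentrations, fluorogenic substrate added, 37 °C for 30 min; stopped with developer containing trypsin and TSA. Fluorescence read after 20 min (ex 390/em 460 nm); inhibition relative to control wells, IC50 by regression of concentration/inhibition data; mean ± SD of at least three determinations.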

SMILES	IC50 [nM]
COc1ccc(NC(=O)[C@@H]2Cc3ccc(OCC(=O)NO)cc3CN2C(=O)[C@H](Cc2ccc(O)cc2)NC(=O)OC(C)(C)C)cc1	175
COc1ccc(NC(=O)[C@@H]2Cc3ccc(OCC(=O)NO)cc3CN2C(=O)[C@@H](N)Cc2ccc(O)cc2)cc1	634
COc1ccc(NC(=O)[C@@H]2Cc3ccc(OCC(=O)NO)cc3CN2C(=O)[C@@H]2CCCN2)cc1	481
COc1ccc(NC(=O)[C@@H]2Cc3ccc(OCC(=O)NO)cc3CN2C(=O)[C@H](C)N)cc1	1280
COc1ccc(NC(=O)[C@@H]2Cc3ccc(OCC(=O)NO)cc3CN2Cc2ccccc2)cc1	1920
COc1ccc(NC(=O)[C@@H]2Cc3ccc(OCC(=O)NO)cc3CN2C(=O)[C@@H](N)CC(C)C)cc1	675
COc1ccc(NC(=O)[C@@H]2Cc3ccc(OCC(=O)NO)cc3CN2C(=O)[C@H](CC(C)C)NC(=O)OC(C)(C)C)cc1	163
COc1ccc(NC(=O)[C@@H]2Cc3ccc(OCC(=O)NO)cc3CN2C(=O)[C@@H]2CCCN2C(=O)OC(C)(C)C)cc1	212
COc1ccc(NC(=O)[C@@H]2Cc3ccc(OCC(=O)NO)cc3CN2CCCc2ccccc2)cc1	1720
COc1ccc(NC(=O)[C@@H]2Cc3ccc(OCC(=O)NO)cc3CN2CCc2ccccc2)cc1	1020
COc1ccc(NC(=O)[C@@H]2Cc3ccc(OCC(=O)NO)cc3CN2C(=O)[C@@H](N)Cc2ccccc2)cc1	368
COc1ccc(NC(=O)[C@@H]2Cc3ccc(OCC(=O)NO)cc3CN2C(=O)CN)cc1	2140
O=C(COc1ccc2c(c1)CN(C(=O)CCc1ccccc1)[C@H](C(=O)NCCc1ccccc1)C2)NO	692
CC[C@H](C)[C@H](N)C(=O)N1Cc2cc(OCC(=O)NO)ccc2C[C@H]1C(=O)Nc1ccc(OC)cc1	1040
COc1ccc(NC(=O)[C@@H]2Cc3ccc(OCC(=O)NO)cc3CN2C(=O)CNC(=O)OC(C)(C)C)cc1	514
COc1ccc(NC(=O)[C@@H]2Cc3ccc(OCC(=O)NO)cc3CN2C(=O)[C@@H](N)C(C)C)cc1	1020
COc1ccc(NC(=O)[C@@H]2Cc3ccc(OCC(=O)NO)cc3CN2C(=O)[C@H](C)NC(=O)OC(C)(C)C)cc1	182
O=C(COc1ccc2c(c1)CN(C(=O)CCc1ccccc1)[C@H](C(=O)Nc1ccccc1)C2)NO	759
